Active and inactive are the calls of the source.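 How the source made its calls: active means maximal cell kill higher at a 0.156 ng/ml dose of TRAIL, the death-signal protein, than with no TRAIL; inactive means the rest.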
Key:
[1] = system: PPC-1 cytotoxicity with TRAIL, ATPLite luminescence, 24 h; assay: cytotoxicity with versus without TRAIL, dose response, mechanism study for TRAIL sensitizer project, cell-based, PPC-1, ATPlite luminescence, 24 h (AID 1765)
Procedure, shortened: (§1)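 test system = PPC-1 cells | probe or stimulus = TRAIL 0.156 or 0 ng/mL | doses = 2-fold series from 10 µM, 0.5% DMSO | times = compound pre-incubation 4 h before TRAIL, then 24 h TRAIL exposure | measured by = ATPlite luminescence | controls = 10 µM doxorubicin with TRAIL as full-kill reference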

[2] = as above; details: PPC-1 cytotoxicity with TRAIL, ATPLite luminescence, 24 h
Procedure, shortened: as §1

[3] = measured here: cytotoxicity without TRAIL
[4] = measured here: max cytotoxicity with TRAIL
[5] = measured here: max cytotoxicity without TRAIL

| Compound | EC50 [1] | EC50 [1, 3] [nM] | maximal effect [2, 4] [%] | maximal effect [2, 5] [%] |
| --- | --- | --- | --- | --- |
| CSc1nc(-c2ccccc2)nc(C(Cl)Cl)n1 | > 10000 nM (inactive) | > 10000 | – | – |
| CCSc1nc(-c2ccccc2)nc(C(Cl)Cl)n1 | 2580 nM | 2500 | 46.7 | 34.2 |
| CSc1nc(-c2ccc(C)cc2)nc(C(Cl)Cl)n1 | 1000 nM | 810 | 94.5 | 50.4 |
